Experimental data from ChEMBL document CHEMBL5303300, “EUbOPEN Chemogenomics Library - Multiplex” (2023).
“And” between values parts separate entries of the source, which are not always exact repeats. Identical values can stand only once.

Tested on: Fibroblast
Experiment: Multiplex assay against human fibroblast
Type: toxicity, cell-based
Details: number of replicates 2
Summary of the method: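 Cells stained live at seeding with Hoechst33342, BioTracker Green Microtubule Cytoskeleton Dye, MitoTracker Red and Annexin V Alexa Fluor 680 were imaged on a CQ1 microscope at 37°C and 5% CO2 after compound addition. Their classification by CellPathfinder machine-learning gating ran from Hoechst high-intensity objects versus normal cells, to healthy, pyknosed or fragmented nuclei among normal cells, to mitotic or apoptotic among pyknosed cells. Tubulin, mitochondrial-mass and membrane-permeability phenotypes are per cents of healthy-nucleus cells.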

[1] = 12 h, 1 µM, compound concentration 1 uM
[2] = 12 h, 10 µM, compound concentration 10 uM
[3] = 24 h, 1 µM, compound concentration 1 uM
[4] = 24 h, 10 µM, compound concentration 10 uM
[5] = 48 h, 1 µM, compound concentration 1 uM
[6] = 48 h, 10 µM, compound concentration 10 uM

## CCN1C(=O)N(c2c(F)c(OC)cc(OC)c2F)Cc2cnc3[nH]c(CN4CCOCC4)cc3c21 [PEMIGATINIB]
[1]
  Population Apoptotic (%): 60% and 45%
  Population Fragmented Nuclei (%): 8%
  Population Healthy Nuclei (%): 75% and 58%
  Population Hoechst High Intensity Objects (%): 0%
  Population Membrane Permeable-Phenotype (%): 3% and 8%
  Population Mitochondria Different-Phenotype (%): 1%
  Population Mitotic Cells (%): 40% and 54%
  Population Normal (%): 99% and 100%
  Population Pyknosed Nuclei (%): 15% and 33%
  Population Tubulin-Different-Phenotype (%): 13% and 14%
  Total Cell Count: 220 and 246
[2]
  Population Apoptotic (%): 57% and 38%
  Population Fragmented Nuclei (%): 12% and 20%
  Population Healthy Nuclei (%): 53% and 51%
  Population Hoechst High Intensity Objects (%): 0%
  Population Membrane Permeable-Phenotype (%): 8% and 12%
  Population Mitochondria Different-Phenotype (%): 1% and 4%
  Population Mitotic Cells (%): 42% and 61%
  Population Normal (%): 100%
  Population Pyknosed Nuclei (%): 33% and 28%
  Population Tubulin-Different-Phenotype (%): 37% and 26%
  Total Cell Count: 134 and 190
[3]
  Population Apoptotic (%): 72% and 67%
  Population Fragmented Nuclei (%): 8% and 7%
  Population Healthy Nuclei (%): 76% and 61%
  Population Hoechst High Intensity Objects (%): 0%
  Population Membrane Permeable-Phenotype (%): 5% and 7%
  Population Mitochondria Different-Phenotype (%): 1% and 0%
  Population Mitotic Cells (%): 27% and 32%
  Population Normal (%): 99% and 100%
  Population Pyknosed Nuclei (%): 15% and 30%
  Population Tubulin-Different-Phenotype (%): 7% and 14%
  Total Cell Count: 237 and 226
[4]
  Population Apoptotic (%): 69% and 46%
  Population Fragmented Nuclei (%): 16% and 20%
  Population Healthy Nuclei (%): 57% and 50%
  Population Hoechst High Intensity Objects (%): 0%
  Population Membrane Permeable-Phenotype (%): 3% and 5%
  Population Mitochondria Different-Phenotype (%): 3%
  Population Mitotic Cells (%): 30% and 53%
  Population Normal (%): 100%
  Population Pyknosed Nuclei (%): 26% and 28%
  Population Tubulin-Different-Phenotype (%): 29% and 11%
  Total Cell Count: 136 and 182
[5]
  Population Apoptotic (%): 75% and 71%
  Population Fragmented Nuclei (%): 10%
  Population Healthy Nuclei (%): 76% and 60%
  Population Hoechst High Intensity Objects (%): 0%
  Population Membrane Permeable-Phenotype (%): 5% and 3%
  Population Mitochondria Different-Phenotype (%): 0%
  Population Mitotic Cells (%): 24% and 28%
  Population Normal (%): 99%
  Population Pyknosed Nuclei (%): 13% and 28%
  Population Tubulin-Different-Phenotype (%): 5% and 8%
  Total Cell Count: 240 and 232
[6]
  Population Apoptotic (%): 81% and 83%
  Population Fragmented Nuclei (%): 17% and 25%
  Population Healthy Nuclei (%): 57% and 51%
  Population Hoechst High Intensity Objects (%): 0%
  Population Membrane Permeable-Phenotype (%): 5% and 8%
  Population Mitochondria Different-Phenotype (%): 1%
  Population Mitotic Cells (%): 18% and 16%
  Population Normal (%): 100%
  Population Pyknosed Nuclei (%): 25% and 22%
  Population Tubulin-Different-Phenotype (%): 25% and 18%
  Total Cell Count: 128 and 166
